FGF22 binding: binders of recombinant human FGF22 by thermal shift; activity (Tm shift, normalised), % at 9.99 µM; Q9HCT0; AID 651658; SYPRO orange fluorescence; percent of sucrose octasulfate shift, DMSO zero; 340,000 tested, 1.5% active;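 active means mean Tm shift, scaled 0 neutral to 100 positive control, at about 1.3% or above, every replicate too, limit read from the data; inconclusive means no clear call, values can overlap the other calls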
Target sequence (Q9HCT0 whole entry, looked up): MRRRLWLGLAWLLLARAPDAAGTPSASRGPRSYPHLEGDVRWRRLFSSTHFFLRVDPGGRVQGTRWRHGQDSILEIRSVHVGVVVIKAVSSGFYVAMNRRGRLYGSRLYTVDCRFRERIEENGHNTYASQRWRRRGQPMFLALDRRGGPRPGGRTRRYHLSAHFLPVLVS
rRNA inh HTS: inhibits bacterial ribosomal RNA function over humanized ribosomes. E. coli WT GFP vs humanized-ribosome RFP mutants, fluorescence, 24 h; stronger effect = lower value; DMSO median 0, no signal -100. GFP signal change (wild-type ribosome), % (concentration not given with the values). 350,000 tested, 1.6% active;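 active means significant combined selectivity score with lowered wild-type GFP, culture density cut under 30%, mutant RFP and density less affected; inactive means any of these conditions unmet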
PGC1a acetyl inh: modulators of PGC1a acetylation. 350,000 tested, 0.17% active. inhibition, % at 15.6 µM. AID 651687. U2OS PGC1a acetylation, AlphaScreen anti-acetyl-lysine; with virally co-expressed GCN5 acetyltransferase;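 active means every replicate shows inhibition of at least 40%; inconclusive means mean inhibition at least 40% but some replicate below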;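 further: 0% = neutral control wells and 100% = positive control wells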
HIV Env fusion: HIV envelope-mediated fusion inhibition. HeLa-JRFL Env/CEM21 cell fusion, luciferase. inhibition, % at 12.3 µM. 360,000 tested, 1.1% active;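 active means mean replicate inhibition score of at least 50 and every replicate individually at or above 50; inconclusive means only one of the two criteria met; inactive means mean below 50 and not all replicates reaching 50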;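 further: 0% = plate neutral controls and 100% = maraviroc near 300 nM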
ERAP1 inh: inhibitors of human ERAP1 aminopeptidase; AID 652197; inhibition, % at 10.7 µM; recombinant ERAP1, Leu-AMC fluorescence, 60 min; Q9NZ08; 340,000 tested, 0.15% active;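 active means mean replicate inhibition of at least 30%, or all replicates individually reaching that 30% level; inactive means mean below 30% and not every replicate reaching it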;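 further: 0% = neutral control wells and 100% = L-leucinethiol positive control wells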
Cneo AK release: Cryptococcus neoformans lysis via adenylate kinase release; C. neoformans lysis, adenylate kinase release luminescence, 4 h; normalised: neutral wells 0, clomiphene wells 100; lysis activity, % at 15 µM; 360,000 tested, 0.2% active; AID 651654;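 active means mean lysis activity across replicates of at least 80%, whatever share of replicates individually reach that level; inactive means mean lysis activity below 80%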
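Material – Cryptococcus neoformans yeast cells · Quantity – 5 × 10^6 yeast cells/mL · Buffer or medium – YPD medium · Compound – single dose · Timing – 4 h static compound exposure, 37 °C, read 1 h post-reagent · Signal – adenylate kinase release luminescence · Read-out basis – lysis from increased AK signal · Benchmarks – Clomiphene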
Active calls of the source: *; ? = inconclusive; / = no result shown; [ ] = remark or other dose. In the library only some 3.5% were active in any assay of this set; here they are far more common.

SMILES | FGF22 binding | rRNA inh HTS | PGC1a acetyl inh | HIV Env fusion | ERAP1 inh | Cneo AK release
Cc1ccc(CSc2nnc(-c3ccncc3)o2)c(C)c1 | 43* | 3 | -18 | 14 | 6 | -1
CC(C)(C)OC(=O)NCCCC[C@H](NC(=O)c1[nH]cnc1C(=O)Nc1ccc(CNC(=O)OC(C)(C)C)cc1)C(=O)OC(C)(C)C | / | 7 | / | 72* | 11 | /
COc1cccc(C#Cc2ccc([C@H]3[C@@H](CO)N(C(=O)C4CCCC4)[C@H]3C#N)cc2)c1 | / | 1 | -16 | 69*[16.7 µM] | 6 | /
CCc1ccc(N2CC(C(=O)Nc3nccs3)CC2=O)cc1 (stereo unspecified) | / | / | -6 | / | / | 7
CCn1cc(CNC(=O)C2CCC(=O)N(CCc3cccc(F)c3)C2)cn1 (stereo unspecified) | 0 | 6 | 0 | 6 | 0 | -1
CC(=O)c1sc(-c2ccc(Cl)cc2)cc1N | 0 | -30* | / | -58 | 1 | /
CCOC(=O)c1c(C)[nH]c(C)c1S(=O)(=O)N(C)CC(=O)NCc1cccc(C)c1 | 0 | -1 | 3 | 10 | 0 | 0
CCOC1=CC(=O)OC(c2ccccc2)C1 (stereo unspecified) | 0 | 5 | -8 | 16 | -1 | -7
CC(C)CC#Cc1ccc2c(c1)O[C@@H](CN(C)S(C)(=O)=O)[C@@H](C)CN([C@H](C)CO)S2(=O)=O | 0 | -5 | 3 | -4[16.7 µM] | -1 | 0
Nc1c(-c2ccccc2)c(CSc2nc3ccccc3[nH]2)nn1-c1ccc(Cl)cc1 | 0 | -19* | / | -9 | -1 | /
Cc1cc(C(=O)Nc2ccc3c(c2)OCO3)no1 | 0 | 5 | / | -22 | -3 | -1
COc1cc2[nH]c(=S)nc(NCCc3ccc(C)cc3)c2cc1OC | 0 | -26* | / | 32 | 0 | /
CC(=O)/C=C1/C(=O)Nc2ccccc21 | 44* | 5 | / | -10 | 4 | /
Cc1nnn(-c2nonc2N)c1C(=O)NNC(=O)c1ccc(Cl)c(Cl)c1 | 0 | -26* | -6 | 1 | / | /
C[C@@H]1CN([C@@H](C)CO)S(=O)(=O)c2ccc(C3=CCCC3)cc2O[C@H]1CN(C)C(=O)C1CCC1 | 0 | 0 | 18 | 13[16.7 µM] | -2 | 0
Oc1ccc(CN2CCc3ccccc3C2)c2cccnc12 | / | / | / | 62* | / | 0
Cc1ccc(SCCNC(=S)Nc2ccc(C)c(C)c2)cc1 | / | / | 9 | -10 | / | 4
COC(=O)CCCCCCCCCC[N+]1(C)CCCCC1 | / | / | / | -15 | / | /
Cn1c(=O)c(C#N)c(-c2ccc(F)cc2)c2cc(C(=O)c3cc(Cl)cc(Cl)c3O)cnc21 | 0 | -28* | 4 | 14 | 2 | -2
Cc1ccc(S(=O)(=O)Nc2cc(C)c(O)c(Sc3n[nH]c(C)n3)c2)cc1 | -1 | -43* | / | 1 | -1 | 1
O=C(O)/C=C/c1ccc2noc(-c3ccccc3)c2c1 | 0 | 8 | 5 | -4 | / | 0
CSc1nc2nccc(-c3ccc(Cl)cc3)n2n1 | / | / | 5 | / | / | -1
CC(=O)c1ccccc1NC(=O)COC(=O)/C=C/c1cccs1 | 0 | 6 | / | -16 | 2 | 0
CS(=O)(=O)c1cccc(C(=O)N(CCc2ccccc2)Cc2cccs2)c1 | 0 | -7 | / | -5 | -1 | 2
O=C(Nc1ccccc1)C1=C[C@@H](c2ccc3c(c2)Cc2ccccc2-3)C[C@@H](OCCCCO)O1 | 0 | / | / | -26[16.7 µM] | 3 | -4
SMILES | FGF22 binding | rRNA inh HTS | PGC1a acetyl inh | HIV Env fusion | ERAP1 inh | Cneo AK release
C[C@@H](NC(=O)C[C@H]1CC[C@H]2[C@@H](COC[C@@H](O)CN2Cc2ccc(C(F)(F)F)cc2)O1)c1ccccc1 | 0 | -11 | 6 | 20[16.7 µM] | -1 | -2
C[C@@H]1CN([C@@H](C)CO)C(=O)c2cc(NC(=O)C3CC3)ccc2O[C@H]1CN(C)Cc1ccc2c(c1)OCO2 | 0 | 5 | 1 | -3[16.7 µM] | 5 | 101*
CC[N+](C)(CC)CCC(c1ccccc1)C1CCCCC1 (stereo unspecified) | 0 | -22 | / | -1 | 109* | -3
CC[C@H](C)[C@H](NC(N)=O)C(=O)NCCc1ccc(Cl)cc1 | 44* | 4 | 3 | 22 | -2 | 2
Cn1cccc1C(=O)C(=O)Nc1ccccc1C(F)(F)F | 43* | 9 | -2 | -41 | 0 | /
CO[C@H]1CN(C)C(=O)c2cc(NC(=O)c3ccc(F)cc3)ccc2OC[C@H](C)N(C(=O)CN(C)C)C[C@@H]1C | / | / | -2 | 62*[16.7 µM] | 2 | 2
COc1ccc(NC(=O)N(C)C[C@@H]2Oc3ncc(C#CC(C)(C)O)cc3C(=O)N([C@H](C)CO)C[C@@H]2C)cc1 | 0 | 5 | 12 | -76[16.7 µM] | -1 | -2
COc1ccc(CNc2oc(-c3cccc4ccccc34)nc2C#N)cc1 | 0 | -14 | / | / | 5 | 1
O=C(NC1CC(=O)N(c2ccccc2)C1)C(=O)c1c[nH]c2ccccc12 (stereo unspecified) | 0 | 1 | / | 62* | -8 | -2
C(=C1c2ccccc2-c2ccccc21)c1ccccn1 | 43* | -8 | -4 | -42 | -3 | 0
Clc1ccc(SCc2cn3ccccc3n2)cc1 | 0 | -28* | 6 | -44 | 1 | /
Cc1nnc(SCC(=O)Nc2ccc(OC(F)F)c(Cl)c2)n(N)c1=O | 0 | -11 | / | -25 | 4 | 2
O=C1CC(N2CCOCC2)C(=O)N1c1ccc(Cl)cc1 (stereo unspecified) | 1 | 4 | 15 | 14 | -1 | 1
Cc1ccn2c(Nc3ccccc3C)c(-c3ccccn3)nc2c1 | 0 | -48 | 5 | 36 | 7 | 3
CCOC(=O)c1ccccc1NC(=O)Cn1c(=O)n(Cc2ccccc2)c(=O)c2c(C)c(C)sc21 | / | / | / | 58* | / | /
CCOC(=O)c1c(CSC(=N)N)n(C)c2cc(Br)c(OC(C)=O)cc12 | 0 | -27* | / | -11 | -10 | /
CN1[C@@H]2c3ccc(-c4cccnc4)c(=O)n3C[C@@H]2[C@@H](CO)[C@@H]1C(=O)N1CCc2ccccc2C1 | 0 | 2 | / | / | -5 | 113*
O=C(Nc1ccccc1)N1C[C@@H]2N[C@H](C1)[C@@H]2c1ccc(/C=C/c2ccccc2)cc1 | / | -25* | -38 | / | 0 | /
NC(=O)CSc1nnc(-c2ccccc2Br)n1-c1cccc(C(F)(F)F)c1 | / | / | -8 | -65 | / | -1
NC(=S)N=Nc1c(O)cc(O)c2[nH]c(=O)ccc12 | 0 | 11 | 3 | -2 | 52* | /
